In publication PMC8738139 (Neuron, 2021):

Molecular target: CNGA1 (Homo sapiens, UniProt P29973+Q14028)
Assay: cryo-EM structures
Assay type: cell-based
In short: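 HEK293 cells co-transfected with human CNGA1/B1 and a GFP marker, then trypsinised and re-plated 48 h later. Whole-cell currents recorded at 100 mV. Pipette: 140 mM KCl, 5 mM EGTA, 10 mM HEPES pH 7.4, 1 mM cGMP. Bath: 140 mM NaCl, 4 mM KCl, 1 mM EGTA, 10 mM HEPES pH 7.4 plus varied test compound. Ki from Hill fit; mean ± SEM, n=5.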

CNGA1, sequence (P29973 141-686): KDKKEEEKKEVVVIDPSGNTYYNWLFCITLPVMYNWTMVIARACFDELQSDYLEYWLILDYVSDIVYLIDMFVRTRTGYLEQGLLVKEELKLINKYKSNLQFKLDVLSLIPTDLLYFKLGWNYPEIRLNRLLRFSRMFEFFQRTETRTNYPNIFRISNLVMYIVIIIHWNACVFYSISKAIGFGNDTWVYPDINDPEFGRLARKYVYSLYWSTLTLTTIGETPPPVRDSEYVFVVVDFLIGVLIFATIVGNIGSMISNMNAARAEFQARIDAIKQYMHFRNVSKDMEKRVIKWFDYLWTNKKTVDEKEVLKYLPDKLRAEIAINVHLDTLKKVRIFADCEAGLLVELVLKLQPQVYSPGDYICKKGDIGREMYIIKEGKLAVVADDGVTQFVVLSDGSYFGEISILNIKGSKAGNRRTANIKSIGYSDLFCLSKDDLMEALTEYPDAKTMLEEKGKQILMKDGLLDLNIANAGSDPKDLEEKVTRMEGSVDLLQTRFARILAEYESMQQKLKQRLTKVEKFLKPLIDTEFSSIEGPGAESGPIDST
CNGA1, sequence (Q14028 456-1251): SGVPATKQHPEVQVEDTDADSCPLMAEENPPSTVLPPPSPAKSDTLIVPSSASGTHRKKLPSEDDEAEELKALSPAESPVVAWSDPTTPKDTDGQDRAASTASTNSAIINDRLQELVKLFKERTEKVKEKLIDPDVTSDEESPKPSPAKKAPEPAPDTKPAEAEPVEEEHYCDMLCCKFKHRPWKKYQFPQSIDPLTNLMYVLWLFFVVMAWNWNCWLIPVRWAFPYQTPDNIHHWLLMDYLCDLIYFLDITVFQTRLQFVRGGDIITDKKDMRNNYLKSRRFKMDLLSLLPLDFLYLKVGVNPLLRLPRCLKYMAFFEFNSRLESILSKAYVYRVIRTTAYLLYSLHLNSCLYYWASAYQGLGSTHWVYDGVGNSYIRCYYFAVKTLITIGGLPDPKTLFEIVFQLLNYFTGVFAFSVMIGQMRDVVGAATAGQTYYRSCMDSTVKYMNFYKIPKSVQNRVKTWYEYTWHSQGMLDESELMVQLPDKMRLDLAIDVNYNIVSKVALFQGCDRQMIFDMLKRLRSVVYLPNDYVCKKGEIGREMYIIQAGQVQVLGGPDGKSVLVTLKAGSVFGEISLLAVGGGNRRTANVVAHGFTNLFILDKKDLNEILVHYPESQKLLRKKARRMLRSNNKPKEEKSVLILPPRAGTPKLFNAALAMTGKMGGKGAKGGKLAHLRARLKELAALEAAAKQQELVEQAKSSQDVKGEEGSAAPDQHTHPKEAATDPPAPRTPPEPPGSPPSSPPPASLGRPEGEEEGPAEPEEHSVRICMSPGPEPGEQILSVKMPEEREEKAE

With `COc1ccc([C@H]2Sc3ccccc3N(CCN(C)C)C(=O)[C@H]2OC(C)=O)cc1` [L-cis-Diltiazem] the Ki was 3.68 ± 0.13 µM.
